Assay results from different studies.
Lines come from different studies, so protocols differ.
HCK: Tyrosine-protein kinase HCK (HCK, Homo sapiens, UniProt P08631)

Cc1c(NC(=O)c2cc(C(N)=O)nc3cc(F)ccc23)c(C(F)(F)F)nn1Cc1ccc(C#N)cc1
remaining binding (HCK; cell-free assay, competition with immobilised ligand; 1 µM): 69%

COc1cc2ncnc(Nc3ccc(Oc4ccccc4)c(C)c3C)c2cc1OC
inhibition (HCK; enzyme activity, inhibitor; 1 µM): 53%

Cc1ccc(NC(=O)c2ccc(C)c(C(F)(F)F)c2)cc1C#Cc1nn(C2CCC(O)CC2)c2ncnc(N)c12 (stereo not drawn)
remaining activity (HCK; enzyme activity, inhibitor; 10 µM): -1%

COc1cc(Nc2c(C#N)cnc3cc(OCCCN4CCN(C)CC4)c(OC)cc23)c(Cl)cc1Cl
remaining signal (HCK; cell-free assay; 0.5 µM): 11.9%

CCN(CC)CCNC(=O)c1c(C)[nH]c(/C=C2\C(=O)Nc3ccc(F)cc32)c1C
inhibition (HCK; enzyme activity, inhibitor; 10 µM): 92%

C[C@H](c1ccnc(Nc2nc3ccc(-c4cc(N(C)C)ncn4)cc3[nH]2)c1)N1CCN(C(=O)CC(F)(F)F)CC1
remaining binding (HCK; cell-free assay, competition with immobilised ligand; 0.1 µM): 91%

Cc1ccc(Nc2nccc(N(C)c3ccc4c(C)n(C)nc4c3)n2)cc1S(N)(=O)=O
inhibition (HCK; enzyme activity, inhibitor; 0.3 µM): 21%

CN(C)C1CCN(CC#Cc2nn(C3CCCC3)c3nc(NCc4ccccc4)ncc23)C1 (stereo not drawn)
inhibition (HCK; enzyme activity, inhibitor, FRET; 1 µM): 2%

NS(=O)(=O)c1cc(NC(=O)C2(c3ccccc3Cl)CC2)ccc1Oc1cccc(Cl)c1
remaining binding (HCK; cell-free assay, competition with immobilised ligand; 1 µM): 89%

Cc1ccc(C(=O)NCc2ccsc2)cc1C#Cc1cn(C(C)C)c2ncnc(N)c12
activity vs control (HCK; enzyme activity, inhibitor; 1 µM): 4%

COc1cc2c(N3CCN(C(=O)Nc4ccc(OC(C)C)cc4)CC3)ncnc2cc1OCCCN1CCCCC1
remaining signal (HCK; cell-free assay; 0.5 µM): 93.2%

Cc1sc(C(=O)NC2COC2)cc1-n1cc(NC(=O)Nc2c(F)cccc2Cl)cn1
remaining activity (HCK; enzyme activity, inhibitor; 10 µM): 95%

Nc1ncnc2occ(-c3ccc(NC(=O)Nc4cc(C(F)(F)F)ccc4F)cc3)c12
remaining signal (HCK; cell-free assay; 20 µM): 0.2%

O=C(Nc1cccnn1)N1CC(C/C=C/c2cncc(Oc3ccc(C(F)(F)F)cn3)n2)C1
remaining binding (HCK; cell-free assay, competition with immobilised ligand; 1 µM): 100%

O=C1NC(=O)c2cc(Nc3ccc(F)cc3)c(Nc3ccc(F)cc3)cc21
remaining signal (HCK; cell-free assay; 0.5 µM): 88.3%

CC(=O)N1CCC(c2ccc(C(=O)NC(=N)N)cc2C(F)(F)F)CC1
remaining binding (HCK; cell-free assay, competition with immobilised ligand; 1 µM): 100%

COc1cc(Cl)c(C(=O)N[C@@H](CN[C@H]2CC[C@@H](N)CC2)Cc2ccc(C#N)cc2)cc1-c1ccc(CN[C@H](C)c2ccc(C)cc2)o1
remaining activity (HCK; enzyme activity, inhibitor; 1 µM): 99%

CN(C(=O)c1ccccc1)c1cc(N(C)c2ccc3c(c2)CCc2ccc(C(=O)NCCN4CCOCC4)cc2C3=O)ccc1F
remaining binding (HCK; cell-free assay, competition with immobilised ligand; 1 µM): 100%

CC/C(=N\NC(=O)NCc1cccc(O)c1)c1ccc(O)c(C)c1O
inhibition (HCK; enzyme activity, inhibitor; 0.1 µM): 6.1%

CCCS(=O)(=O)Nc1ccc(F)c(C(=O)c2c[nH]c3ncc(-c4ccc(Cl)cc4)cc23)c1F
inhibition (HCK; enzyme activity, inhibitor; 1 µM): < 10%

COc1cc2ncnc(Nc3ccc(F)c(Cl)c3)c2cc1OCCCN1CCOCC1
remaining signal (HCK; cell-free assay; 0.5 µM): 73.3%

CCCOc1ccc([C@@H]2[C@@H](C(=O)O)[C@H](c3ccc4c(c3)OCO4)CN2CC(=O)Nc2c(CC)cccc2CC)cc1
remaining binding (HCK; cell-free assay, competition with immobilised ligand; 1 µM): 92%

CNC(=O)c1cc2c(Oc3ccc(NC(=O)C4(C(=O)Nc5ccc(F)cc5)CC4)cc3)ccnc2cc1OC
inhibition (Tyrosine-protein kinase HCK, phosphorylated (HCK, Homo sapiens, UniProt P08631); enzyme activity, inhibitor, radiometric; 1 µM): 88%

Cc1ccc(NC(=O)c2ccc(CN3CCN(C)CC3)cc2)cc1Nc1nccc(-c2cncc(-c3oncc3C)c2)n1
remaining activity (HCK; enzyme activity, inhibitor; 0.5 µM): ≤ 50%
